HKDC1 inh: HKDC1 (human) hexokinase inhibition; Q2TB90; 340,000 tested, 0.16% active; recombinant HKDC1, G6PDH/diaphorase resazurin coupled fluorescence; inhibition, % at 20 µM; AID 493160;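 active = inhibition above about 35% when tested at 20 µM, limit read from the data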;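 also: plate controls were DMSO wells with enzyme for no effect and DMSO wells lacking enzyme for full effect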
Target sequence (Q2TB90 whole entry, looked up): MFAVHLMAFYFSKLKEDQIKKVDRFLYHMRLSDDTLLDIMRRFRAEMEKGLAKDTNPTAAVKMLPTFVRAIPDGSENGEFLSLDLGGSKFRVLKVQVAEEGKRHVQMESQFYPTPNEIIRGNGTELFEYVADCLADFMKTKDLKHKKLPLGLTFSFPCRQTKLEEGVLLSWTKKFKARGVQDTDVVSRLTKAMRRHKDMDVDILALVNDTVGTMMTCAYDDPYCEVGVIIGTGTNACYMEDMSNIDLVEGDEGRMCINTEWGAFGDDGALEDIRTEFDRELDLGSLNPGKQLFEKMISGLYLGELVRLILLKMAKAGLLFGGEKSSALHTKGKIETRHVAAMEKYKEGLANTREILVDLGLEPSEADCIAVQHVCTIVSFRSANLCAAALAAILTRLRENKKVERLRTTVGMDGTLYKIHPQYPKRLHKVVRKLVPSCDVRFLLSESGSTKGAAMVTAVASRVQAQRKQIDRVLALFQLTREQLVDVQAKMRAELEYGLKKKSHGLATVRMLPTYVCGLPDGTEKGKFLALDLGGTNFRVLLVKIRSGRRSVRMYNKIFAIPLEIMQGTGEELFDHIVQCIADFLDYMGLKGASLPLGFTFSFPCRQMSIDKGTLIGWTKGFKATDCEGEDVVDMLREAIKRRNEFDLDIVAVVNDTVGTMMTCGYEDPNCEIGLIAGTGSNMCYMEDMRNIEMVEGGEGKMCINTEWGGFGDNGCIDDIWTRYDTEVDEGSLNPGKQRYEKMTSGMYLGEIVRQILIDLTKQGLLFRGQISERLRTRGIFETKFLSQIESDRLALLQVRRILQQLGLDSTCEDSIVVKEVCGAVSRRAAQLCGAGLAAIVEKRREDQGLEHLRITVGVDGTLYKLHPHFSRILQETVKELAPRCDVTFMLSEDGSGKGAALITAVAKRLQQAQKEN
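System: Recombinant HKDC1 hexokinase | Amount: HKDC1 at 5 µg/mL | Reagent: Glucose with 1 mM ATP | Doses: Single 20 µM dose | Incubation: Reaction time 90 min, room temperature, protected from light | Signal: Coupled resazurin fluorescence, excitation 525 nm, emission 613 nm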
Hsp70 activator: Hsp70 transcriptional activation, primary screen | activation, % at 10 µM | AID 1203 | HeLa Hsp70 promoter luciferase reporter, luminescence; scaled: vehicle 0, proteasome-inhibitor control 100% | 200,000 tested, 0.04% active;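 active = activation above the mean across all tested compounds plus 3 SD, cutoff set per campaign, cut at about 5.5% in these data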;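 also: 100% = MG132 at 30 µM as the positive control and 0% = DMSO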
HSF-1 act: increases HSF-1 driven luciferase reporter signal; activation, % at 9 µM; NIH3T3-HGL HSF-1 luciferase reporter, MG132, 8 h; 100% = twice DMSO control signal; 300,000 tested, 1.7% active; AID 504408;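 active = mean replicate activation of at least 50% with a set share of replicates each reaching 50%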;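 also: 0% = median of the neutral control wells and 100% = twice that signal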
HSP90 refold inh: HSP90 refolding inhibition in rabbit reticulocyte lysate. luciferase refolding luminescence, 3 h. inhibition, % at 5.6 µM. 290,000 tested, 0.91% active. AID 1789;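 active = inhibition above the screen-wide mean plus 3 SD, computed separately per campaign, cut at about 16% in these data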;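 also: 0% = DMSO wells and 100% = 60 µM geldanamycin wells; inhibitors lower the luminescence because luciferase stays unfolded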
HSF1 inhib: HSF1 inhibition; NIH3T3-HGL HSE-luciferase, MG132-induced, luminescence 8 h; stronger effect = lower value; activity change, negative = inhibition, % at 7.5 µM (by protocol); 300,000 tested, 0.77% active; AID 2098;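 active = more than half of replicate wells show activity change below -50%, luminescence cut by over half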;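 also: luciferase reports HSF-1 transcriptional activity via heat shock element; 0% = median of DMSO wells and -100% = zero luminescence signal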
Tb hexokinase: blocks Trypanosoma brucei hexokinase 1 activity; recombinant TbHK1, G6PDH-coupled NADH A340; inhibition, % at 10 µM; 220,000 tested, 0.11% active; AID 1430;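 active = inhibition of 50% or more in the single-dose primary screen; inactive = inhibition below 50%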
The depositor's hits bear a star; / = no result given. A selection: hits, their analogues and other compounds. The true share with any hit is near 3.1%.

SMILES	HKDC1 inh	Hsp70 activator	HSF-1 act	HSP90 refold inh	HSF1 inhib	Tb hexokinase
Cc1cccc(-c2nnc(SC(C)C(=O)N3CCOCC3)o2)c1 (centres undefined)	2	/	-12	1	0	/
Clc1ccc(-c2noc(/C=C/c3ccccc3)n2)cc1	-2	/	39	-3	21	-19
O=C(NC1CCCC1)c1cc(-c2ccc(Cl)cc2)on1	-5	/	33	0	29	/
CCCOc1ccc(CC(=O)N/N=C\c2ccc(F)cc2)cc1	-5	/	-56	3	-45	/
CN(C(=O)Cn1c(=O)oc2ccccc21)C1CCCCC1	-3	/	/	/	/	/
CCCc1cc(=O)[nH]c(SCC(=O)c2cc(C)n(CC(F)(F)F)c2C)n1	1	0	-8	0	2	-3
C[C@@H]1C[C@H]2[C@@H]3CCC4=CC(=O)C=C[C@]4(C)[C@@]3(Cl)[C@@H](O)C[C@]2(C)[C@@]1(OC(=O)c1ccco1)C(=O)CCl	1	/	/	/	/	/
CCn1cc(S(=O)(=O)Nc2ccc3c(c2)OCCO3)cn1	-2	0	-83	16	-81*	-6
Nc1c(-c2cccc(Cl)c2)cnc2c(-c3ccccc3)cnn12	0	/	64*	1	26	/
CCCc1nnc(NC(=O)c2nc(S(=O)(=O)Cc3cccc(C)c3)ncc2Cl)s1	7	/	-69	1	-60*	/
CCOC(=O)C1=C(COc2ccccc2)NC(=O)NC1c1ccc(Cl)cc1 (centres undefined)	2	/	21	1	12	/
Cc1cccc(OCC(=O)Nc2ccc3c(c2)nc(CCN2CCN(c4ccccn4)CC2)n3C)c1	-1	/	5	-4	12	/
O=C(CSc1ncnc2c1nnn2Cc1ccccc1)NC1CCCCC1	-4	/	80*	-1	66	/
CC(=O)Nc1ccc(N=Nc2ccc(O)cc2)cc1	-5	0	57*	3	31	12
O=[N+]([O-])c1c(NCCCO)cc(Sc2nc3ccccc3s2)c2nonc12	11	1	272*	-2	223	0
O=C(Nc1ccc(N2CCCCC2)cc1)c1ccc([N+](=O)[O-])o1	2	/	91*	5	67	/
CCN(CC(=O)NCc1ccco1)S(=O)(=O)c1ccc(OC)cc1	-6	/	-12	/	0	/
C=CCNC1=C(Cl)C(=O)c2ccccc2C1=O	7	0	43	4	21	13
CCc1cc(SC#N)cc(C)c1NC(=O)CCl	-8	0	113*	8	71	31
COC(=O)c1ccc2c(=O)[nH]c(CSc3nc(-c4ccc(F)cc4)cs3)nc2c1	-10	0	-7	-1	-5	-2
O=C(Nc1ccccc1C(F)(F)F)c1cc(-c2ccco2)on1	-7	/	20	-3	5	/
CCC(=O)N1CCN(c2ccc(NC(=O)c3ccccc3)cc2)CC1	-1	0	2	2	-3	-6
CCCNS(=O)(=O)c1cc2c3c(c1)CCN3C(=O)CC2	-8	/	-3	1	-3	/
Cn1c(=O)c2c(nc(SCCCC#N)n2Cc2c(F)cccc2Cl)n(C)c1=O	-1	0	11	0	5	4
CCCOC(=O)c1ccc(Oc2cn[nH]c2-c2ccc(O)cc2O)cc1	-1	/	52*	-2	13	-4
SMILES	HKDC1 inh	Hsp70 activator	HSF-1 act	HSP90 refold inh	HSF1 inhib	Tb hexokinase
O=C(CSc1nc2ccccc2o1)Nc1nc(-c2ccccc2)cs1	1	0	-60	6	-56*	5
CC(=O)Oc1ccc(C(=O)NC(C)CCc2ccccc2)cc1 (centres undefined)	-9	/	6	-2	-3	/
Cc1cc(=O)[nH]c(-n2nc(C)cc2C)n1	-6	0	3	-8	2	2
Oc1c(C(Nc2nccs2)c2ccc(C(F)(F)F)cc2)ccc2cccnc12 (centres undefined)	-26	0	-70	2	-59*	-2
Brc1ccc(OCCCOc2cccc3cccnc23)cc1	2	/	56*	1	14	/
O=C(Nc1nncs1)C1COc2ccccc2O1 (centres undefined)	-7	0	-1	3	9	1
CCOC(=O)c1ccccc1NC(=O)CSc1nc2[nH]ncc2c(=O)[nH]1	2	/	15	/	3	/
Cc1csc2nc(CSc3nc4ccccc4o3)c(Br)n12	3	0	110*	0	93	10
Cc1nc2oc3c(NCc4ccccc4)ncnc3c2c2c1COC(C)(C)C2	26	0	12	-1	2	-16
CN(C(=O)c1ccco1)c1nc(-c2ccc(F)cc2)cs1	-4	/	83*	-1	36	/
O=C(CCC1CCCNC1)c1ccccc1 (centres undefined)	/	/	-75	-3	-70*	/
CC(C)OC(=O)c1c(NC(=O)Cn2cnc([N+](=O)[O-])n2)sc2c1CCCC2	-1	0	58*	3	12	-3
CCN(Cc1cccc(F)c1)C(=O)c1ccc2ccccc2n1	-5	/	25	-3	11	/
COCCNC(=O)C(c1ccc(C)cc1)N(C(=O)CCC(=O)Nc1ccccn1)c1ccccc1C (centres undefined)	-6	/	78*	-2	27	/
COC(=O)CCC(NC(=O)c1cc(-c2ccc3c(c2)OCCO3)oc1C)C(=O)OC (centres undefined)	1	0	8	5	5	-4
COc1ccc(-n2cccc2/C=C2/NC(=O)N(c3cccc(Cl)c3)C2=O)cc1	-6	0	-66	5	-63*	-11
O=[N+]([O-])c1ccc(COn2nnc3ccccc32)cc1	-5	0	30	-3	20	-5
CN(C)S(=O)(=O)c1cccc(NC(=O)COC(=O)/C=C/c2ccc([N+](=O)[O-])cc2)c1	0	0	63*	2	20	-4
CCN1CCSc2ccc(C(=O)NCc3ccc(OC(C)C)cc3)cc21	1	/	77*	-3	60	/
CC(C(=O)O/N=C(\N)c1ccccn1)c1ccc([N+](=O)[O-])cc1 (centres undefined)	3	/	-20	3	-12	/
COC(=O)c1sc(-c2ccc(Cl)cc2)cc1N	-1	/	31	1	9	-14
O=S(=O)(Nc1ccc(S(=O)(=O)N2CCCC2)cc1)c1ccccc1Br	-3	/	/	/	/	/
C#CCOc1ccc(C2C3=C(CC(C)(C)CC3=O)N(CC(=O)O)C3=C2C(=O)CC(C)(C)C3)cc1	1	/	22	-2	-1	/
COc1ccc(-c2noc(N3CCC(C(=O)NCCCN4CC(C)CC(C)C4)CC3)n2)cc1 (centres undefined)	-6	/	-82	0	-77*	/
COc1ccc(C(=O)Cc2cc3ccccc3oc2=O)cc1	4	/	56*	0	48	/
C[C@H](CO)N1C[C@H](C)[C@@H](CN(C)C(=O)NC2CCCCC2)Oc2ccc(NC(=O)C3CCCCC3)cc2C1=O	-15	/	/	/	/	/
COc1ccc(/C(N)=N/OC(=O)CSc2ccc(C)cc2)cc1OC	-10	0	57*	4	24	4
CCc1ccc(-c2cc(C)no2)cc1S(=O)(=O)NCCc1ccc(OC)c(OC)c1	1	/	8	4	-1	/

Screening data from PubChem BioAssay.
